{"data": "Measurements pooled from the literature", "note": "Lines come from different studies, so protocols differ."}
{"Structure (SMILES)": "Cc1ccc([N+](=O)[O-])cc1S(=O)(=O)n1c(C)nc2ccccc21", "host": "mouse", "sample": "liver", "route": "intraperitoneal", "dose": "30 mg/kg", "time": "24 h", "concentration": "3100 nM"}
{"Structure (SMILES)": "COc1ccc2[nH]c3c(C)c4ccnc(C(=O)N[C@H](C)CN(C)C)c4cc3c2c1", "host": "male C57BL/6 mouse", "sample": "brain", "route": "intraperitoneal", "dose": "10 mg/kg", "time": "2 h", "setting": "single dose", "concentration": "260 nM"}
{"Structure (SMILES)": "C[C@]12C[C@@]34C=CC(=O)[C@@](C)(CCC(=O)Nc5c(O)ccc(C(=O)O)c5O)[C@@H]3[C@H](C[C@@H]1C4)O2", "host": "male C57BL/6 mouse", "sample": "plasma", "route": "intravenous", "dose": "3 mg/kg", "time": "5 min", "setting": "single dose", "concentration": "20000 nM"}
{"Structure (SMILES)": "O=S(=O)(c1cccc(C(F)(F)F)n1)N1CCc2ccc(OCc3c(F)cccc3Cl)cc21", "host": "mouse", "sample": "plasma", "route": "intraperitoneal", "dose": "10 mg/kg", "time": "2 h", "concentration": "290 nM"}
{"Structure (SMILES)": "CC(C)CN(C[C@@H](O)[C@H](Cc1ccccc1)NC(=O)O[C@H]1CO[C@H]2OCC[C@H]21)S(=O)(=O)c1ccc(N)cc1", "host": "BALB/c mouse", "sample": "plasma", "route": "intravenous", "dose": "2.5 mg/kg", "time": "12 h", "concentration": "0.33 ng/mL"}
{"Structure (SMILES)": "CN(C(=O)n1cnc(-c2ccc[n+]([O-])c2)c1)C1CCCCC1", "host": "male CD-1 mouse", "sample": "plasma", "route": "oral", "dose": "10 mg/kg", "time": "8 h", "concentration": "83 ng/mL"}
{"Structure (SMILES)": "CC(C)Cc1nn(C)c(=O)c2c(SCCCO)n(Cc3cccc4ccccc34)cc12", "host": "mouse", "sample": "brain", "route": "intraperitoneal", "dose": "20 mg/kg", "time": "7 days", "concentration": "0 nM"}
{"Structure (SMILES)": "c1ccc(-c2nc(N3CCC(c4ccccn4)C3)c3ccccc3n2)nc1 (centres unmarked)", "host": "female BALB/c mouse", "sample": "plasma", "route": "oral", "dose": "50 mg/kg", "time": "15 min", "concentration": "2130 ng/mL"}
{"Structure (SMILES)": "O=C(N/N=C/c1ccc2ccccc2c1)c1ccc(O)cc1", "host": "male C57BL/6 mouse", "sample": "plasma", "route": "intraperitoneal", "dose": "30 mg/kg", "time": "2 h", "concentration": "~200 nM"}
{"Structure (SMILES)": "O=c1nc(N2CCN(CC3CCCCC3)CC2)sc2c([N+](=O)[O-])cc(C(F)(F)F)cc12", "host": "CD-1 mouse", "sample": "plasma", "route": "intravenous", "dose": "10 mg/kg", "time": "8 h", "concentration": "44.4 ng/mL"}
{"Structure (SMILES)": "O=S(=O)(c1ccc(-c2ccc3nccc(Nc4ccncn4)c3c2)cc1)N1CCOCC1", "host": "female BALB/c mouse", "sample": "plasma", "route": "intraperitoneal", "dose": "10 mg/kg", "time": "8 h", "concentration": "2.16 ng/mL"}
{"Structure (SMILES)": "O=S(=O)(c1cccc(C(F)(F)F)c1)N1CCc2ccc(OCc3c(F)cncc3Cl)cc21", "host": "mouse", "sample": "plasma", "route": "intraperitoneal", "dose": "10 mg/kg", "time": "4 h", "concentration": "210 nM"}
{"Structure (SMILES)": "O=C(O)C1CCN(c2ncc(-c3ccc4c(c3)OCCCO4)s2)CC1", "host": "male Swiss mouse", "sample": "plasma", "route": "oral", "dose": "30 mg/kg", "time": "15 min", "setting": "single dose", "concentration": "15000 ng/mL"}
{"Structure (SMILES)": "Cc1c2ccnc(C(=O)N[C@H](C)CN(C)C)c2cc2c3cc(O)ccc3n(C)c12", "host": "male C57BL/6 mouse", "sample": "brain", "route": "intraperitoneal", "dose": "10 mg/kg", "time": "2 h", "setting": "single dose", "concentration": "80 nM"}
{"Structure (SMILES)": "COc1cc(F)c([C@@H]2CNC(=O)[C@H]2NC(=O)Nc2ccccc2)c(F)c1", "host": "C57BL/6 mouse", "sample": "plasma", "route": "oral", "dose": "0.3 mg/kg", "time": "2 h", "concentration": "3 nM"}
{"Structure (SMILES)": "CC(C)(Nc1nc(-c2ccccn2)nc2ccccc12)c1ccccn1", "host": "female BALB/c mouse", "sample": "plasma", "route": "intravenous", "dose": "1 mg/kg", "time": "8 h", "concentration": "6 ng/mL"}
{"Structure (SMILES)": "CC(C)Oc1cccc(-c2cnc(N3CCC(C(N)=O)CC3)s2)c1", "host": "male Swiss mouse", "sample": "plasma", "route": "oral", "dose": "30 mg/kg", "time": "30 min", "setting": "single dose", "concentration": "416 ng/mL"}
